Experimental findings from ChEMBL document CHEMBL1921733, “III. Identification of novel CXCR3 chemokine receptor antagonists with a pyrazinyl-piperazinyl-piperidine scaffold” (Bioorg Med Chem Lett, 2011) are described below.

Broadly, the AUC is the area under the concentration-time curve, a measure of exposure. Low readings indicate low exposure, high ones high exposure. For orientation: IC50 means the concentration that inhibits the measured activity by half. A lower IC50 goes with inhibition by little substance. As usually defined, the inhibition is how much of the control response was suppressed. Low readings indicate little suppression, high ones strong suppression.

Data set [1] is described as follows: AUC in rat at 10 mg/kg, po after 6 hrs. To be noted: in vivo.
For data set [2], the target named is T1, C-X-C chemokine receptor type 3 (Homo sapiens, UniProt P49682).
T1 sequence (P49682 whole entry): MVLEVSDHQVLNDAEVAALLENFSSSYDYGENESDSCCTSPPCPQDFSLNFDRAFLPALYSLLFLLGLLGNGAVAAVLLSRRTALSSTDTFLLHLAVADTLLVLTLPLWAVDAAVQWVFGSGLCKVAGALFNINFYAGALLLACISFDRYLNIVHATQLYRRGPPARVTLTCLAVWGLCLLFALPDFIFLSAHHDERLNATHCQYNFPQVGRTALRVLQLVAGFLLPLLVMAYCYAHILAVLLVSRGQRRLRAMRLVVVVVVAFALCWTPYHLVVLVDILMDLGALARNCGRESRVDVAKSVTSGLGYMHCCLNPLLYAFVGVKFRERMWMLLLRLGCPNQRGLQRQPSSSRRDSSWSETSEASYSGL
Kind of data set: Displacement of [125I]CXCL10 from human CXCR3 expressed in mouse BA/F3 cells. The class given is cell-based, BaF3. The gist of the method:
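Radioligand displacement of 125I-labelled human CXCL10 from recombinant Ba/F3 cells expressing human CXCR3.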
(Displacement assays read how much labelled ligand stays bound in the presence of the test substance.)

Another data set has as its target hERG (KCNH2) (Homo sapiens, UniProt Q12809). Kind of data set: Inhibition of human ERG at 10 uM by rubidium efflux assay. Summed up: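 hERG K+ channel block measured by rubidium efflux with test compound at 10 μM, reported as % inhibition.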

Where only a bound is given, the exact number is not on record here.

Sequence of hERG (KCNH2) (Q12809 whole entry): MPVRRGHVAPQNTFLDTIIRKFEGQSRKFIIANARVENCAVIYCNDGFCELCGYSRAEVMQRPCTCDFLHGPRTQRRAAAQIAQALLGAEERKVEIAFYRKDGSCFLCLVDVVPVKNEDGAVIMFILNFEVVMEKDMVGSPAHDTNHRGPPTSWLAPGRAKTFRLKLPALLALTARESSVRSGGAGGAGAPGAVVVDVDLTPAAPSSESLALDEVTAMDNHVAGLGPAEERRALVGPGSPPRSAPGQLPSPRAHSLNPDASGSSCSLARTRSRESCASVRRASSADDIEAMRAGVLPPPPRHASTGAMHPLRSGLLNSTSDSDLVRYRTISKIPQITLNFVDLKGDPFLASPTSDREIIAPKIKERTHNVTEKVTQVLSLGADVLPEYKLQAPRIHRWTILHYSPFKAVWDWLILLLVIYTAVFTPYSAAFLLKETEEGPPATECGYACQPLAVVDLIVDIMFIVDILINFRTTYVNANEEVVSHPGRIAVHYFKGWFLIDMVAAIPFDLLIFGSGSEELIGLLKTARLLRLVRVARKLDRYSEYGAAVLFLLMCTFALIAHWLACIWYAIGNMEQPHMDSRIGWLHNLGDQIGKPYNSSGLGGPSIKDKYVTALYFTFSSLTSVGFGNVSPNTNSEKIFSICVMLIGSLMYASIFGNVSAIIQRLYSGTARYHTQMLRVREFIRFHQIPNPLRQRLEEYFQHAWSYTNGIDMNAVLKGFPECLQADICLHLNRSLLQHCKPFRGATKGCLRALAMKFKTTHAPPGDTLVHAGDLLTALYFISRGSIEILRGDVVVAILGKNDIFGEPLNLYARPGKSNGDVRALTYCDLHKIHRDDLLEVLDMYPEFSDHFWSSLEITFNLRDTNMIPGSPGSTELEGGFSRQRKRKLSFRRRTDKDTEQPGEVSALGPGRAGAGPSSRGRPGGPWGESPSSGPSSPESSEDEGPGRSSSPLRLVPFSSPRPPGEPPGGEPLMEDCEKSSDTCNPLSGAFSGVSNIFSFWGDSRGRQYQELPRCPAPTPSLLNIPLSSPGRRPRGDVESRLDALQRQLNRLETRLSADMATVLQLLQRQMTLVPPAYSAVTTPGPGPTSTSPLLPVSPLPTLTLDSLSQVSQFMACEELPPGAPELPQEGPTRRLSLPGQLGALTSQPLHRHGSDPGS

The molecule `CC[C@H]1CN(c2nc(N)c(C(N)=O)nc2Cl)CCN1C1CCN(Cc2ccc(Cl)cc2)CC1` came in with an AUC at 6 h in data set [1] of 5.1 µM·h.

Regarding `CC[C@H]1CN(c2nc(N)c(C(N)=O)nc2Cl)CCN1C1CCN(Cc2ccc(OC(F)(F)F)cc2)CC1`, the IC50 in data set [2] was 3.7 nM.

Regarding `CC[C@H]1CN(c2nc(N)c(C(N)=O)nc2Cl)CCN1C1CCN(Cc2ccc(C#N)cc2)CC1`, the half-inhibitory concentration (IC50) in data set [2] came to 8.5 nM.

With `CC[C@H]1CN(c2nc(N)c(C(N)=O)nc2Cl)CCN1C1CCN(C(CO)c2ccc(Cl)cc2)CC1` (some centres undefined), the IC50 in data set [2] amounted to 1.9 nM. Compared with the last molecule, the IC50 is about 4.5-fold lower.

`CC[C@H]1CN(c2nc(N)c(C(N)=O)nc2Cl)CCN1C1CCN(C(=O)c2ccc(Cl)cc2)CC1`: the IC50 in data set [2] was determined as 76 nM. Against the preceding molecule, the IC50 is about 40-fold higher.

As to `CC[C@H]1CN(c2nc(N)c(C(=O)NC)nc2Cl)CCN1C1CCN(Cc2ccc(Cl)cc2)CC1`, the half-maximal inhibitory concentration (IC50) in data set [2] came out at 0.3 nM.

In turn, `CC[C@H]1CN(c2nc(N)c(C(=O)NCC(F)(F)F)nc2Cl)CCN1C1CCN(Cc2ccc(Cl)cc2)CC1` displayed an IC50 in data set [2] of 0.8 nM.

For `CC[C@H]1CN(c2nc(N)c(C(=O)NCCO)nc2Cl)CCN1C1CCN(Cc2ccc(Cl)cc2)CC1`, the half-inhibitory concentration (IC50) in data set [2] is 0.4 nM.

As for `CC[C@H]1CN(c2nc(N)c(C(=O)NCC(C)O)nc2Cl)CCN1C1CCN(Cc2ccc(Cl)cc2)CC1` (some centres undefined), the half-maximal inhibitory concentration (IC50) in data set [2] was 0.3 nM.

In data set [2], `CC[C@H]1CN(c2nc(N)c(C(=O)NCC(C)(C)O)nc2Cl)CCN1C1CCN(Cc2ccc(Cl)cc2)CC1` had an IC50 of 8.4 nM.

In turn, `CC[C@H]1CN(c2nc(N)c(C(=O)NCCNS(=O)(=O)C(F)(F)F)nc2Cl)CCN1C1CCN(Cc2ccc(Cl)cc2)CC1` returned a 50% inhibitory concentration (IC50) in data set [2] of 0.9 nM.

In the case of `CC[C@H]1CN(c2nc(N)c(C(=O)NCCNS(N)(=O)=O)nc2Cl)CCN1C1CCN(Cc2ccc(Cl)cc2)CC1`, the IC50 in data set [2] came to 1.9 nM.

With `CC[C@H]1CN(c2nc(N)c(C(=O)NCCS(C)(=O)=O)nc2Cl)CCN1C1CCN(Cc2ccc(Cl)cc2)CC1`, the concentration for half-maximal inhibition (IC50) in data set [2] is 6.4 nM.

`CC[C@H]1CN(c2nc(N)c(C(=O)N[C@@H]3CCOC3=O)nc2Cl)CCN1C1CCN(Cc2ccc(Cl)cc2)CC1` registered an IC50 in data set [2] of 1.5 nM.

In turn, `CC[C@H]1CN(c2nc(N)c(C(=O)NCCNS(N)(=O)=O)nc2Cl)CCN1C1CCN(Cc2ccc(F)c(F)c2)CC1` came in with an IC50 in data set [2] of 9 nM. For the same molecule, testing at 10 µM against hERG (KCNH2) gave an inhibition of 4%.

In data set [2], `CC[C@H]1CN(c2nc(N)c(C(=O)NCCNS(C)(=O)=O)nc2Cl)CCN1C1CCN(Cc2ccc(Cl)cc2)CC1` registered an IC50 of 4.4 nM. Further, at hERG (KCNH2), the inhibition at 10 µM stood at 39%.

`CC[C@H]1CN(c2nc(N)c(C(N)=O)nc2Cl)CCN1C1CCN(Cc2ccc(Cl)cc2[C@H](O)C(N)=O)CC1` registered a concentration for half-maximal inhibition (IC50) in data set [2] of 4.1 nM. Besides, on hERG (KCNH2), at 10 µM the inhibition was 14%.

`CC[C@H]1CN(c2nc(N)c(C(=O)NCCO)nc2Cl)CCN1C1CCN(C(=O)c2ccc(Cl)nc2N)CC1` gave an IC50 in data set [2] of 3.4 nM. The same molecule had an area under the curve (AUC) at 6 h in data set [1] of 5.9 µM·h. The molecule also returned an inhibition at 10 µM against hERG (KCNH2) of 17%.

Consider `CC[C@H]1CN(c2ncc(C(N)=O)nc2Cl)CCN1C1CCN(C(=O)c2ccc(Cl)nc2N)CC1`, for which the IC50 in data set [2] is 2.5 nM. At hERG (KCNH2), this molecule displayed an inhibition at 10 µM of 7%.

Consider `CC[C@H]1CN(c2ncc(C(=O)NC(C)(C)C)nc2Cl)CCN1C1CCN(C(=O)c2ccc(Cl)nc2N)CC1`, for which the half-maximal inhibitory concentration (IC50) in data set [2] was found to be 1.5 nM. On hERG (KCNH2), the inhibition at 10 µM was 13%.

The molecule `CC[C@H]1CN(c2ncc(C(=O)NC3CC3)nc2Cl)CCN1C1CCN(C(=O)c2ccc(Cl)nc2N)CC1` yielded an IC50 in data set [2] of 1.2 nM. In addition, the inhibition at 10 µM at hERG (KCNH2) turned out to be 19%.

`CC[C@H]1CN(c2ncc(C(=O)NC(C)C)nc2Cl)CCN1C1CCN(C(=O)c2ccc(Cl)nc2N)CC1` had an IC50 in data set [2] of 0.9 nM. This molecule also yielded an inhibition at 10 µM against hERG (KCNH2) of 56%.

With `CC[C@H]1CN(c2ncc(C(=O)NCCO)nc2Cl)CCN1C1CCN(C(=O)c2ccc(Cl)nc2N)CC1`, the IC50 in data set [2] stood at 2.9 nM. The inhibition at 10 µM on hERG (KCNH2) was found to be 11%.

For `CC[C@H]1CN(c2ncc(C(=O)NC[C@@H](C)O)nc2Cl)CCN1C1CCN(C(=O)c2ccc(Cl)nc2N)CC1`, in data set [2], the concentration for half-maximal inhibition (IC50) was determined as 2.9 nM. In addition, 10 µM produced 17% inhibition against hERG (KCNH2).

`CC[C@H]1CN(c2ncc(C(N)=O)nc2C(F)(F)F)CCN1C1CCN(C(=O)c2ccc(Cl)nc2N)CC1` returned an IC50 in data set [2] of 1.9 nM. For the same molecule, the exposure (AUC) at 6 h in data set [1] turned out to be 15.3 µM·h. Moreover, the inhibition at 10 µM at hERG (KCNH2) came to 0%.

`CC[C@H]1CN(c2ncc(C(=O)NC)nc2C(F)(F)F)CCN1C1CCN(C(=O)c2ccc(Cl)nc2N)CC1` returned a half-maximal inhibitory concentration (IC50) in data set [2] of 1.5 nM. The AUC at 6 h in data set [1] is 6.4 µM·h. Further, on hERG (KCNH2), the inhibition at 10 µM came to 0%.

`CC[C@H]1CN(c2ncc(C(=O)NC3CC3)nc2C(F)(F)F)CCN1C1CCN(C(=O)c2ccc(Cl)nc2N)CC1` had a 50% inhibitory concentration (IC50) in data set [2] of 1.8 nM. Further, the AUC at 6 h in data set [1] turned out to be 3.6 µM·h. 10 µM produced 53% inhibition against hERG (KCNH2).

Take `CC[C@H]1CN(c2ncc(C(N)=O)nc2C)CCN1C1CCN(C(=O)c2ccc(Cl)nc2N)CC1`: in data set [2], the IC50 was 4 nM. The AUC at 6 h in data set [1] was 30.2 µM·h. This molecule also showed an inhibition at 10 µM against hERG (KCNH2) of 0%.

Take `CC[C@H]1CN(c2ncc(C(=O)NC)nc2C)CCN1C1CCN(C(=O)c2ccc(Cl)nc2N)CC1`: in data set [2], the 50% inhibitory concentration (IC50) was 2.4 nM. Also, the AUC at 6 h in data set [1] worked out at 12.1 µM·h. In addition, at 10 µM the inhibition against hERG (KCNH2) was 5%.

Turning to `CC[C@H]1CN(c2ncc(C(=O)NC3CC3)nc2C)CCN1C1CCN(C(=O)c2ccc(Cl)nc2N)CC1`, the half-inhibitory concentration (IC50) in data set [2] stood at 1.9 nM. Besides, the AUC at 6 h in data set [1] is 22 µM·h. The molecule further showed an inhibition at 10 µM against hERG (KCNH2) of 16%.

In data set [2], `CC[C@H]1CN(c2ncc(C(N)=O)nc2C)CCN1C1CCN(C(=O)c2ccc(Cl)cc2)CC1` yielded an IC50 of 18 nM. Also, the inhibition at 10 µM against hERG (KCNH2) was 6%.

Take `CC[C@H]1CN(c2ncc(C(=O)NC)nc2C)CCN1C1CCN(C(=O)c2ccc(Cl)cc2)CC1`: the IC50 in data set [2] came to 3.6 nM. This molecule registered an inhibition at 10 µM on hERG (KCNH2) of 41%.

In data set [2], `CCNC(=O)c1cnc(N2CCN(C3CCN(C(=O)c4ccc(Cl)cc4)CC3)[C@@H](CC)C2)c(C)n1` came in with an IC50 of 2 nM. In addition, the exposure (AUC) at 6 h in data set [1] stood at 2.9 µM·h. Moreover, at hERG (KCNH2), the inhibition at 10 µM was 44%.

In turn, `CC[C@H]1CN(c2ncc(C(=O)NC3CC3)nc2C)CCN1C1CCN(C(=O)c2ccc(Cl)cc2)CC1` yielded an IC50 in data set [2] of 1.1 nM. Further, in data set [1], the area under the curve (AUC) at 6 h is 8.4 µM·h. The inhibition at 10 µM against hERG (KCNH2) came to 74%.

Turning to `CC[C@H]1CN(c2ncc(C(N)=O)nc2C)[C@H](C)CN1C1CCN(C(=O)c2ccc(Cl)cc2)CC1`, in data set [2], the IC50 came to 5.4 nM. The molecule also showed an inhibition at 10 µM against hERG (KCNH2) of 9%.

`CC[C@@H]1CN(C2CCN(C(=O)c3ccc(Cl)cc3)CC2)[C@@H](CC)CN1c1ncc(C(N)=O)nc1C` yielded an IC50 in data set [2] of 235 nM. The molecule also displayed an inhibition at 10 µM against hERG (KCNH2) of 13%.

`CC[C@H]1CN(c2ncc(C(N)=O)nc2C)[C@@H](C)CN1C1CCN(C(=O)c2ccc(Cl)cc2)CC1` gave an IC50 in data set [2] of over 1000 nM.

With `CC[C@H]1CN(c2ncc(C(=O)NC)nc2C)[C@H](C)CN1C1CCN(C(=O)c2ccc(Cl)cc2)CC1`, in data set [2], the IC50 worked out at 4.2 nM. The same molecule showed an inhibition at 10 µM on hERG (KCNH2) of 30%.

Consider `CC[C@H]1CN(c2ncc(C(=O)NC3CC3)nc2C)[C@H](C)CN1C1CCN(C(=O)c2ccc(Cl)cc2)CC1`, for which, in data set [2], the half-inhibitory concentration (IC50) worked out at 1.3 nM. The molecule also showed an exposure (AUC) at 6 h in data set [1] of 9.8 µM·h. The molecule also returned an inhibition at 10 µM at hERG (KCNH2) of 7%.

Molecule `CCNC(=O)c1cnc(N2CCN(C3CCN(Cc4ccc(Cl)cc4)CC3)[C@@H](CC)C2)c(Cl)c1` showed an AUC at 6 h in data set [1] of 0.4 µM·h.
